For one data set, the system named is Brain. The data set can be described thus: Ratio of drug level in brain after 2 mins to drug level in brain after 60 mins in ICR mouse. The class given is ADME, tissue-based. To be noted: in vivo. The gist of the method:
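Male normal ICR mice (5 weeks old), n = 5 per time point, received a tail-vein injection of [18F] tracer (740–1110 kBq/mL) in saline containing 10% EtOH. Mice were sacrificed at 2, 10, 30 and 60 min. Organs were removed, weighed and gamma-counted, and data were expressed as %ID/g.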

The nature of data set [1]: Ratio of drug level in brain to blood in ICR mouse after 2 mins. The class given is ADME, tissue-based. As to conditions: brain and blood, read-out: BBR. The gist of the method:
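Male ICR mice (5 weeks) received the ¹⁸F tracer (740–1110 kBq/mL) in saline with 10% EtOH by tail-vein injection. Five mice per time point were sacrificed at 2, 10, 30 and 60 min. Organs were removed, weighed and gamma-counted, and expressed as %ID/g. The ratio is brain %ID/g over blood %ID/g at 2 min.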

Data set [2] deals with Amyloid-beta precursor protein (Homo sapiens, UniProt P05067). The data set can be described thus: Displacement of [125I]IMPY from amyloid beta (1 to 42) (unknown origin) after 3 hrs by gamma counting analysis. The gist of the method:
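Test compound ranged over 10^-4 to 10^-8.5 in ethanol, in 0.05% BSA, 1 mL total. Incubation was 3 h at room temperature, then GF/B filtration and gamma counting. IC50 came from three independent experiments, and Ki was derived by Cheng–Prusoff.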

Amyloid-beta precursor protein, sequence (P05067 whole entry): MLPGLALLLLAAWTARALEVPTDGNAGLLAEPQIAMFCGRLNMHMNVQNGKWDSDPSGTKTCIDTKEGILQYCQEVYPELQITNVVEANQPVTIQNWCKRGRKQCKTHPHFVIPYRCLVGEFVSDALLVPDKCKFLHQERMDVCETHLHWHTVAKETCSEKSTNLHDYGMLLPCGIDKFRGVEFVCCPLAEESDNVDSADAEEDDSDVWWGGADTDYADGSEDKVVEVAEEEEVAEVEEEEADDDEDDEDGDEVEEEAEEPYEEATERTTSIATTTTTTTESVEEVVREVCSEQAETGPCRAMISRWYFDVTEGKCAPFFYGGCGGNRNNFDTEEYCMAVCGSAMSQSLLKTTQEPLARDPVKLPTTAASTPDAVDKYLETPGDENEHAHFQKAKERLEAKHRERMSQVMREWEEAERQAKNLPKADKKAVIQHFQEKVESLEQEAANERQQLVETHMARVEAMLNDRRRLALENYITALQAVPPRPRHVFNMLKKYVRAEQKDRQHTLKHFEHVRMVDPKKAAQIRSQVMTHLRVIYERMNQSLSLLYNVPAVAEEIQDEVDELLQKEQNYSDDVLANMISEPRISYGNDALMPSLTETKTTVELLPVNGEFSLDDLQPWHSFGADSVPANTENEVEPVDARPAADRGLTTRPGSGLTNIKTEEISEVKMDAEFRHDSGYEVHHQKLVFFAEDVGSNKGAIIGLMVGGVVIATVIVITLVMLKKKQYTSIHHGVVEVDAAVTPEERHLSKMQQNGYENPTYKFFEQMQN

For `CN(C)c1ccc(-c2cc3cc([125I])ccc3[nH]2)cc1`, the Ratio in the data set on Brain was 1.68. The Kp at 2 min in data set [1] turned out to be 0.19.
For `CN(CCF)c1ccc(-c2cc3ccccc3n2C)cc1`, the inhibitory constant (Ki) in data set [2] came out at 117 nM.
For `COc1ccc(-c2cc3cc([125I])ccc3[nH]2)cc1`, in the data set on Brain, the Ratio worked out at 1.82. The Kp at 2 min in data set [1] was found to be 0.59.

The record behind these values is ChEMBL document CHEMBL2396535, “Synthesis and biological evaluation of 18F-labled 2-phenylindole derivatives as PET imaging probes for β-amyloid plaques” (Bioorg Med Chem, 2013).
